Assay results published in article PMC7396963 (Journal of pharmaceutical and biomedical analysis, 2018).
Like-named read-outs stand apart in the source and are kept apart here.

What was measured:
α-glucosidase = α-glucosidase inhibitory activities; cited from earlier work
UGT1A9 = target: T1, UGT1A9 (Homo sapiens, UniProt O60656); assay: Glucuronidation kinetics of NBIF by recombinant UGT1A9; format: in vitro ADME; settings: for Vmax: glucuronide formation from NBIF, recombinant UGT1A9
T1 sequence (O60656 26-530): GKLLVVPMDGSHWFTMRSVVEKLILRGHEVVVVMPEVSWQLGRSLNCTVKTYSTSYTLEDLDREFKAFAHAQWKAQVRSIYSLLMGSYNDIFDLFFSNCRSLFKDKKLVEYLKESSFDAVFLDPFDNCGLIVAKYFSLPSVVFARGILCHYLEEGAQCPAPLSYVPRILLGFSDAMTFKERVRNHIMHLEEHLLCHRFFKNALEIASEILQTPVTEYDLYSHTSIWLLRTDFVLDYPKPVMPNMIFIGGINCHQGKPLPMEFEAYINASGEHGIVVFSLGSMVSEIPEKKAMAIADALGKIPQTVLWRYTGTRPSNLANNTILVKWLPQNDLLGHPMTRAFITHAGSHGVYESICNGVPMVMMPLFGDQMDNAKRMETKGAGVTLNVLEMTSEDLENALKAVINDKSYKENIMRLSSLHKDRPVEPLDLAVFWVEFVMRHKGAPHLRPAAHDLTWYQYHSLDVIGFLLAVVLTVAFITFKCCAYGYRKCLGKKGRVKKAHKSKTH
In short: (§1)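 Incubation in 50 mM Tris-HCl (pH 7.4) with 4.0 mM MgCl2, 22 μg/mL alamethicin, 4.4 mM saccharolactone and 3.5 mM UDPGA. Enzyme source is recombinant UGT or pooled liver or intestinal microsomes, as the line states. Test compound 0.16–80 μM, 1 h. Ice-cold acetonitrile stop, centrifugation, UHPLC/Q-TOF-MS semi-quantification of glucuronides. Minus-UDPGA control. Triplicate. Michaelis-Menten or substrate-inhibition model chosen by Eadie-Hofstee plot; CLint = Vmax/Km.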

human carboxylesterase 2 = settings: cited from earlier work
[1] = Glucuronidation kinetics of NBIF in HLM; format: in vitro ADME, human
In short: as §1

platelet aggregation = settings: inhibition of platelet aggregation; cited from earlier work
[2] = target: human monoamine oxidase-A; settings: cited from earlier work
[3] = inhibitory effect on HLM; cited from earlier work
[4] = system: UDP-glucuronosyltransferase 1A1 (UGT1A1); settings: inhibitory effect on UGT1A1; cited from earlier work
[5] = target: human monoamine oxidase-B; settings: cited from earlier work
[6] = Species difference analysis of NBIF metabolism; format: in vitro ADME; settings: CLint, HLM versus animal liver microsomes
In short: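 CLint values (Vmax/Km from model fits) for oxidation and glucuronidation come from pooled human liver microsomes and from monkey, rat, mouse, dog and rabbit liver microsomes. Each was incubated with test compound at 0.16–80 μM, using NADPH-supplemented oxidation or UDPGA/alamethicin glucuronidation conditions. Metabolites were measured by UHPLC/Q-TOF-MS in triplicate.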

[7] = Glucuronidation kinetics of NBIF in MkLM; format: in vitro ADME, monkeys; settings: glucuronide formation from NBIF, UDPGA-supplemented MkLM
In short: as §1

[8] = Glucuronidation kinetics of NBIF in HIM; format: in vitro ADME, human; settings: glucuronide formation from NBIF, UDPGA-supplemented HIM
In short: as §1

[9] = Glucuronidation kinetics of NBIF in DLM; format: in vitro ADME, dogs; settings: glucuronide formation from NBIF, UDPGA-supplemented DLM
In short: as §1

UGT1A1 = target: T2, UGT1A1 (Homo sapiens, UniProt P22309); assay: Glucuronidation kinetics of NBIF by recombinant UGT1A1; format: in vitro ADME; settings: glucuronide formation from NBIF
T2 sequence (P22309 26-533): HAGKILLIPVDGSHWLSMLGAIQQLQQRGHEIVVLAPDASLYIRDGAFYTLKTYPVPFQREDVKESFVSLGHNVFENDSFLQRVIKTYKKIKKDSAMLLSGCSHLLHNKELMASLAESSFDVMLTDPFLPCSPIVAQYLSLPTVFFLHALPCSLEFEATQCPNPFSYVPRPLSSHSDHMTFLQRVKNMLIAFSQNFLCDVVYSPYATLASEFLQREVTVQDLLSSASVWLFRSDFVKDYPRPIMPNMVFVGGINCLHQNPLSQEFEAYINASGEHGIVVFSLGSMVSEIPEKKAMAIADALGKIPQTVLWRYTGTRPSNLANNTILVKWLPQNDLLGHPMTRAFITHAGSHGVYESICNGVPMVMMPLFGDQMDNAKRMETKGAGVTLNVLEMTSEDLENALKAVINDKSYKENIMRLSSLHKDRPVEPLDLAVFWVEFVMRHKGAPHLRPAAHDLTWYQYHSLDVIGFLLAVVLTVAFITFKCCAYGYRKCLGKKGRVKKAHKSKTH
In short: as §1

[10] = Glucuronidation kinetics of NBIF in MLM; format: in vitro ADME, mice; settings: glucuronide formation from NBIF, UDPGA-supplemented MLM
In short: as §1

UGT1A8 = target: T3, UGT1A8 (Homo sapiens, UniProt Q9HAW9); assay: Glucuronidation kinetics of NBIF by recombinant UGT1A8; format: in vitro ADME; settings: glucuronide formation from NBIF
T3 sequence (Q9HAW9 26-530): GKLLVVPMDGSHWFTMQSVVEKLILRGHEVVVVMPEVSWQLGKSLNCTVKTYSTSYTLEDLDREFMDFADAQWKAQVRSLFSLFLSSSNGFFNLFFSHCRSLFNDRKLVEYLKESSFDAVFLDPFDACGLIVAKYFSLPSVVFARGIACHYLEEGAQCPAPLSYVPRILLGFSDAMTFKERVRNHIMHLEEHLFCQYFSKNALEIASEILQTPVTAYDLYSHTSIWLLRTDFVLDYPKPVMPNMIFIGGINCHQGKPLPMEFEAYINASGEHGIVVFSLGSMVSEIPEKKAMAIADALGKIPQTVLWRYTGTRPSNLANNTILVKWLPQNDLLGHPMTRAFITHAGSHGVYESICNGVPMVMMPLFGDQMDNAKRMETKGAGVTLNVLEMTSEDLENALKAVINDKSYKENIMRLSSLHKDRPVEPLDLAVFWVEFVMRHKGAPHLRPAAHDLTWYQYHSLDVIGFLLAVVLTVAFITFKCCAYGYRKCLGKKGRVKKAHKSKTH
In short: as §1

[11] = Glucuronidation kinetics of NBIF in RLM; format: in vitro ADME, rats; settings: glucuronide formation from NBIF, UDPGA-supplemented RLM
In short: as §1

[12] = Glucuronidation kinetics of NBIF in RaLM; format: in vitro ADME, rabbits; settings: glucuronide formation from NBIF, UDPGA-supplemented RaLM
In short: as §1

UGT1A7 = target: T4, UGT1A7 (Homo sapiens, UniProt Q9HAW7); assay: Glucuronidation kinetics of NBIF by recombinant UGT1A7; format: in vitro ADME; settings: glucuronide formation from NBIF
T4 sequence (Q9HAW7 26-530): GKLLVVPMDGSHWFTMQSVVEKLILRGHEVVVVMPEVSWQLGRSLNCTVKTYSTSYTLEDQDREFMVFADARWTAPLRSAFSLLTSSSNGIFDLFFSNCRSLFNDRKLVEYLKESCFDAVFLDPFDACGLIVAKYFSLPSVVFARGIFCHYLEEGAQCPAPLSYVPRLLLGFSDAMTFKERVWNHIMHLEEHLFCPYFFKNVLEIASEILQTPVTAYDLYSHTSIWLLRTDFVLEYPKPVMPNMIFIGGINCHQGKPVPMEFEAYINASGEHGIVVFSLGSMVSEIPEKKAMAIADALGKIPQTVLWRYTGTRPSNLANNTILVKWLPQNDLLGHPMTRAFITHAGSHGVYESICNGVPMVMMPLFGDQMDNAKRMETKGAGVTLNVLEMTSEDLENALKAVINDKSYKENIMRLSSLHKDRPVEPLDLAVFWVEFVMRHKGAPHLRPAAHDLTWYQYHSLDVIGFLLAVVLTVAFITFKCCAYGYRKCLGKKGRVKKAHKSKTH
In short: as §1

[13] = glucuronidation; cited from earlier work
[14] = glucuronidation; cited from earlier work; remark: listed apart in the source
[15] = glucuronide formation from NBIF, UDPGA-supplemented HLM

SMILES | Vmax (UGT1A9) | Ki (UGT1A1) | Vmax (UGT1A1) | Ki [10] | Vmax (UGT1A8) | Ki [11] | Ki (UGT1A7) | Vmax (UGT1A7) | Vmax [7] | Vmax [8] | Vmax [9] | Vmax [10] | Vmax [11] | Vmax [12] | Vmax [1, 15] | other results
CC(C)=CCc1cc(-c2coc3cc(O)ccc3c2=O)ccc1O [NBIF, Neobavaisoflavone] |  |  |  |  |  |  |  |  |  |  |  |  |  |  |  | IC50 (α-glucosidase): 27.7 µM; microsomal CLint (UGT1A9; human, recombinant UGT1A9, pH 7.4): 1070 µL/min/mg; IC50 (human carboxylesterase 2): 6.39 µM; microsomal CLint ([1]; human, human liver microsomes (HLM) and HIM, pH 7.4): 60 to 949 µL/min/mg; IC50 (platelet aggregation): 2.5 µM; IC50 [2]: 66.5 µM; IC50 [3]: 2.25 µM; IC50 [4]: 2.42 µM; IC50 [5]: 77.3 µM; species differences in glucuronidation [6]: approximately 2.3 fold; species differences in the phase I metabolism [6]: approximately 16.1 fold
COc1ccc(-c2oc3c(CCC(C)(C)O)c(O)cc(O)c3c(=O)c2O)cc1 [wushanicaritin] |  |  |  |  |  |  |  |  |  |  |  |  |  |  |  | CLint values [13]: > 160 µL/min/mg
COc1ccc(-c2oc3c(CC=C(C)C)c(O)cc(O)c3c(=O)c2O)cc1 [icaritin] |  |  |  |  |  |  |  |  |  |  |  |  |  |  |  | CLint values [14]: more than 270 μL/min/mg

Now from value to compound, other results behind:

Vmax (UGT1A9) | Ki (UGT1A1) | Vmax (UGT1A1) | Ki [10] | Vmax (UGT1A8) | Ki [11] | Ki (UGT1A7) | Vmax (UGT1A7) | SMILES | Vmax [7] | Vmax [8] | Vmax [9] | Vmax [10] | Vmax [11] | Vmax [12] | Vmax [1, 15] | other results
70.01 ± 1.37 pmol/min/mg | 291.1 ± 100.1 µM | 912.4 ± 49.36 pmol/min/mg | 38.19 ± 10.18 µM | 419.1 ± 18.69 pmol/min/mg | 24.73 ± 4.75 µM | 61.82 ± 13.5 µM | 11.93 ± 0.55 pmol/min/mg | CC(C)=CCc1cc(-c2coc3cc(O[C@@H]4O[C@H](C(=O)O)[C@@H](O)[C@H](O)[C@H]4O)ccc3c2=O)ccc1O [G1, NBIF-7-O-glucuronide] | 4129.0 ± 182.8 pmol/min/mg | 409.3 ± 18.9 pmol/min/mg | 1807.0 ± 48.14 pmol/min/mg | 3589.0 ± 432.9 pmol/min/mg | 2490.0 ± 249.5 pmol/min/mg | 3006.0 ± 103.8 pmol/min/mg | 1788.0 ± 203.6 pmol/min/mg | Ki [1, 15]: 48.45 ± 13.86 µM
805.9 ± 17.46 pmol/min/mg | 401.2 ± 135.7 µM | 48.33 ± 1.59 pmol/min/mg | 31.68 ± 9.16 µM | 147.0 ± 6.84 pmol/min/mg | 9.09 ± 1.82 µM | 154.5 ± 44.85 µM | 135.3 ± 4.36 pmol/min/mg | CC(C)=CCc1cc(-c2coc3cc(O)ccc3c2=O)ccc1O[C@@H]1O[C@H](C(=O)O)[C@@H](O)[C@H](O)[C@H]1O [G2, NBIF-4′-O-glucuronide] | 7072.0 ± 228.4 pmol/min/mg | 8655.0 ± 1021.0 pmol/min/mg | 3363.0 ± 85.47 pmol/min/mg | 3878.0 ± 563.1 pmol/min/mg | 826.6 ± 99.48 pmol/min/mg | 3411.0 ± 155.5 pmol/min/mg | 919.1 ± 20.23 pmol/min/mg | Ki [8]: 33.32 ± 7.95 µM
